A short description of experiment [1]: Displacement of [3H]CGP39653 from NMDA receptor in rat brain synaptosomal membranes after 60 mins by TopCount microplate scintillation counting method. It counts as cell membranes. In general terms: Displacement assays read how much labelled ligand stays bound in the presence of the test substance.
Experiment [2] can be described thus: Displacement of [3H]kainic acid from kainate receptor in rat brain synaptosomal membranes after 60 mins by TopCount microplate scintillation counting method. In kind it is cell membranes.
Experiment [3] addresses T1, Glutamate receptor ionotropic, kainate 2 (Rattus norvegicus, UniProt P42260). In words: Displacement of [3H]kainic acid from eGFP-fused recombinant rat full length GluK2 receptor expressed in HEK293T/17 cells by liquid scintillation counting method. In kind it is cell-based.
A short description of experiment [4]: Displacement of [3H]AMPA from AMPA receptor in rat brain synaptosomal membranes after 30 mins by TopCount microplate scintillation counting method. It counts as cell membranes.
The target in experiment [5] is T2, Glutamate receptor ionotropic, kainate 1 (Rattus norvegicus, UniProt P22756). The experiment can be described thus: Displacement of [3H]NF608 from eGFP-fused recombinant rat full length GluK1 receptor expressed in HEK293T/17 cells by liquid scintillation counting method. In kind it is cell-based.
T2 sequence (P22756 whole entry, the tested form may be a part): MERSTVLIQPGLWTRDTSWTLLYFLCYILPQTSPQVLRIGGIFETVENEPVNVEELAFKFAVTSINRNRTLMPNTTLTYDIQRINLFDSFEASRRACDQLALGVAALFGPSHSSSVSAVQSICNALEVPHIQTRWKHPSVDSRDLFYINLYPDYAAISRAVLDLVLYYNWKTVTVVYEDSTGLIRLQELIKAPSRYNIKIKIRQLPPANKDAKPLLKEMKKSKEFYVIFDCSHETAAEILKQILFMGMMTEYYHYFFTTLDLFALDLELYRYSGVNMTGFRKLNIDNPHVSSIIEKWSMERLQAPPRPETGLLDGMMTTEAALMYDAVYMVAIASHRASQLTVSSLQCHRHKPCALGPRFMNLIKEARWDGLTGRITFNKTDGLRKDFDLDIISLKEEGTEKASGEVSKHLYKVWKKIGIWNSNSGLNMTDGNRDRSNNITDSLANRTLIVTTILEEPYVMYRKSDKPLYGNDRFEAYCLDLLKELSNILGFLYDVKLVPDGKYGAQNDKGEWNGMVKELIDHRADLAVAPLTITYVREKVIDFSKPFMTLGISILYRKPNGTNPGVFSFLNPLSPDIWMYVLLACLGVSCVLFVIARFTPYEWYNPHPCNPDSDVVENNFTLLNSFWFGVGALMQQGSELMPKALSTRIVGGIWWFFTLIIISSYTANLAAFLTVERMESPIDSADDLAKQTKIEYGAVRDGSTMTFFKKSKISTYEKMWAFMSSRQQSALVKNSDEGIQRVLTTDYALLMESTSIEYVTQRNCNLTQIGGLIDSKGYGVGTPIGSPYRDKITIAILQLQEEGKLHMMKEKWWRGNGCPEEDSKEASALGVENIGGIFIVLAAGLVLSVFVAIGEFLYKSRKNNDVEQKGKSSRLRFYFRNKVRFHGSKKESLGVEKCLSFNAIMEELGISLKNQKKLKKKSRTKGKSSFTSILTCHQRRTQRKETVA
For experiment [6], the target named is Glutamate receptor ionotropic, kainate 3 (Rattus norvegicus, UniProt P42264). The experiment can be described thus: Displacement of [3H]kainic acid from eGFP-fused recombinant rat full length GluK3 receptor expressed in HEK293T/17 cells by liquid scintillation counting method. It counts as cell-based.
Sequence of Glutamate receptor ionotropic, kainate 3 (P42264 whole entry, the tested form may be a part): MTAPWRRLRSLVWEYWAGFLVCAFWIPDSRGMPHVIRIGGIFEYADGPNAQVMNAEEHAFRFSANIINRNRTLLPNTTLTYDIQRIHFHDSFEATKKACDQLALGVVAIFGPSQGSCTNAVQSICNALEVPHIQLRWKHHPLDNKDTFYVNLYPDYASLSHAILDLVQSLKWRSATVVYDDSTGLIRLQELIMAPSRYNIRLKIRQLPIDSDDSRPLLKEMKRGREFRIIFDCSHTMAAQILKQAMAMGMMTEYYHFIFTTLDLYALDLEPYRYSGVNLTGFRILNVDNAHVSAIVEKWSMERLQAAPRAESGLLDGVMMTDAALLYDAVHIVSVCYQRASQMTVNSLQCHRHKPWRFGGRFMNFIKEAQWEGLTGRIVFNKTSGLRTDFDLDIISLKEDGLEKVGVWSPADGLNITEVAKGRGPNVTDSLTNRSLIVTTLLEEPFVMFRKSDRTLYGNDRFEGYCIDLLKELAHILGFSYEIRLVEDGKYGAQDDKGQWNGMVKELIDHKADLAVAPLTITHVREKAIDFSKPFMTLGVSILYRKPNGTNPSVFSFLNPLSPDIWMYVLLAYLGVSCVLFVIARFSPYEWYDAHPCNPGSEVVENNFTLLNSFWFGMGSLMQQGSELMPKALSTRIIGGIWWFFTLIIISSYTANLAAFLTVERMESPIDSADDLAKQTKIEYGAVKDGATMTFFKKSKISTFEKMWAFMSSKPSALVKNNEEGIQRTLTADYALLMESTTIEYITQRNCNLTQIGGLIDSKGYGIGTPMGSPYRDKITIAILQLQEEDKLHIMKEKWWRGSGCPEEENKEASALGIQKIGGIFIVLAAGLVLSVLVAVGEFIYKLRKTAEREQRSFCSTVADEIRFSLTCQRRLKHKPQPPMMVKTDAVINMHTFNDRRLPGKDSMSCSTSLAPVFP
Experiment [7] concerns the target Glutamate receptor 2 (Rattus norvegicus, UniProt P19491). The experiment can be described thus: Displacement of (RS)-[3H]AMPA from eGFP-fused recombinant rat full length GluA2 receptor expressed in HEK293T/17 cells by liquid scintillation counting method. It counts as cell-based.
For experiment [8], the target named is Excitatory amino acid transporter 1 (Homo sapiens, UniProt P43003). In words: Inhibition of human EAAT1 expressed in HEK293 cells assessed as reduction in [3H]-D-Asp uptake after 15 mins by TopCount scintillation counting method. In kind it is cell-based.
Sequence of Excitatory amino acid transporter 1 (P43003 whole entry): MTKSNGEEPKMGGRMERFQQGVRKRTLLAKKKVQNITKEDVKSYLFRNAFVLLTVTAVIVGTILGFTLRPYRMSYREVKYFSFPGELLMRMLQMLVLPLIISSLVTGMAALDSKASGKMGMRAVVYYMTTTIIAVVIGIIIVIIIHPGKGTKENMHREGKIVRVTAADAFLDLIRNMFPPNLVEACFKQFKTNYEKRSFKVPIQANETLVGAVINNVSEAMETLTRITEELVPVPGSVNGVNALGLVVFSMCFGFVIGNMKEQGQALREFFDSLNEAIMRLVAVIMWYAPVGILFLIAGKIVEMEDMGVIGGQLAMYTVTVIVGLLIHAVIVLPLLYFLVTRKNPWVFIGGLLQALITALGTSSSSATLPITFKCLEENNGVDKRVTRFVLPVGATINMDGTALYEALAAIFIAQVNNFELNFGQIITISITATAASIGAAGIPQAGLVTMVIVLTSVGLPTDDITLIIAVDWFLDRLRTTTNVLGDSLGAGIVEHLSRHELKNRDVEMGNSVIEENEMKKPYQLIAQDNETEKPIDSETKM
Experiment [9] concerns the target T3, Excitatory amino acid transporter 3 (Homo sapiens, UniProt P43005).
T3 sequence (P43005 whole entry): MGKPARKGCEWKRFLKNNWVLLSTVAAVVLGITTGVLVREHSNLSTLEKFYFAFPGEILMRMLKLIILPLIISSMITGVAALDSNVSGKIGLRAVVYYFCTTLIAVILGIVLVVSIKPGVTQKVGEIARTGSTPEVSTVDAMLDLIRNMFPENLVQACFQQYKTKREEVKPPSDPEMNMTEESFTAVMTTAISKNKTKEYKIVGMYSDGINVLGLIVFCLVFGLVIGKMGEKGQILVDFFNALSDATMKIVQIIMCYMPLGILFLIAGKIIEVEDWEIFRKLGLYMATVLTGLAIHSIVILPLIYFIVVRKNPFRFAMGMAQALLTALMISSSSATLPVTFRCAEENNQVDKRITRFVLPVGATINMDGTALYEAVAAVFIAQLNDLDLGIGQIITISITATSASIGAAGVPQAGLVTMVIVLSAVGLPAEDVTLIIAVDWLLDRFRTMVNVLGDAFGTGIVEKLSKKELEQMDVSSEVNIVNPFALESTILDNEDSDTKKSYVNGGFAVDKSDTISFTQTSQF
In words: Inhibition of human EAAT3 expressed in HEK293 cells assessed as reduction in [3H]-D-Asp uptake after 15 mins by TopCount scintillation counting method. It counts as cell-based.

For experiment [10], the target named is Excitatory amino acid transporter 2 (Homo sapiens, UniProt P43004). In words: Inhibition of human EAAT2 expressed in HEK293 cells assessed as reduction in [3H]-D-Asp uptake after 15 mins by TopCount scintillation counting method. It counts as cell-based.
Sequence of Excitatory amino acid transporter 2 (P43004 whole entry, the tested form may be a part): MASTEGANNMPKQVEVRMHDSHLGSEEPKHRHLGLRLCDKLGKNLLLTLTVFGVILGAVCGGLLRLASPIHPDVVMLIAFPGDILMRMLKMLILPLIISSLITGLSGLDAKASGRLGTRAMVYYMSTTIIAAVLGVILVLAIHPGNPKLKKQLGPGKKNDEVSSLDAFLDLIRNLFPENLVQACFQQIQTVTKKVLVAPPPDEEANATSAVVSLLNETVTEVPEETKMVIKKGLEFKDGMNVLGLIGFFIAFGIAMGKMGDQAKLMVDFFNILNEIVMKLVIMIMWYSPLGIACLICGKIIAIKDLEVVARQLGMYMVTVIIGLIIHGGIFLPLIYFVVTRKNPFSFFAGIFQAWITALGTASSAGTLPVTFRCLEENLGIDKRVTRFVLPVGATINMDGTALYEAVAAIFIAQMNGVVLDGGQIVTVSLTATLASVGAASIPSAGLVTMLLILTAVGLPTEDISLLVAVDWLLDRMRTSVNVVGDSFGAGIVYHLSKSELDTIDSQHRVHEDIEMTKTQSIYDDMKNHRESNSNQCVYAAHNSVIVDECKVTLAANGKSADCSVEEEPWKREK
Experiment [11] addresses T2, Glutamate receptor ionotropic, kainate 1. In words: Displacement of [3H]-(2S,4R)-4-Methylglutamic acid from rat eGFP-fused GluK1 receptor LBD expressed in HEK293T/17 cells by liquid scintillation counting method. In kind it is cell-based.
Experiment [12] shares this target. In words: Antagonist activity at recombinant rat full length GluK1 receptor expressed in HEK293T cells assessed as inhibition of glutamate induced increase in peak current at -100mV holding potential by patch-clamp method. In kind it is cell-based. The procedure, abridged: (§1)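 Rat GluK1-2a or GluK2a cDNA was transiently co-transfected with eGFP into HEK293T/17 cells by calcium phosphate, 24 h after low-density plating on poly-D-lysine. Recordings were made 36–48 h after transfection. Outside-out patches at −100 mV received fast piezo applications of 1 mM Glu (250 ms). Antagonist was added to control and agonist solutions (final 0.001–300 μM). Peak current was taken as % of control (mean ± SEM, 3–5 responses per concentration), and IC50 was fitted with a Hill equation.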
In general terms: Patch clamp records ionic current or voltage across a cell membrane.

Experiment [13] deals with T1, Glutamate receptor ionotropic, kainate 2. The experiment can be described thus: Antagonist activity at recombinant rat full length GluK2 receptor expressed in HEK293T cells assessed as inhibition of glutamate induced increase in peak current at -100mV holding potential by patch-clamp method. It counts as cell-based. The gist of the method:
as §1

T1 sequence (P42260 whole entry, the tested form may be a part): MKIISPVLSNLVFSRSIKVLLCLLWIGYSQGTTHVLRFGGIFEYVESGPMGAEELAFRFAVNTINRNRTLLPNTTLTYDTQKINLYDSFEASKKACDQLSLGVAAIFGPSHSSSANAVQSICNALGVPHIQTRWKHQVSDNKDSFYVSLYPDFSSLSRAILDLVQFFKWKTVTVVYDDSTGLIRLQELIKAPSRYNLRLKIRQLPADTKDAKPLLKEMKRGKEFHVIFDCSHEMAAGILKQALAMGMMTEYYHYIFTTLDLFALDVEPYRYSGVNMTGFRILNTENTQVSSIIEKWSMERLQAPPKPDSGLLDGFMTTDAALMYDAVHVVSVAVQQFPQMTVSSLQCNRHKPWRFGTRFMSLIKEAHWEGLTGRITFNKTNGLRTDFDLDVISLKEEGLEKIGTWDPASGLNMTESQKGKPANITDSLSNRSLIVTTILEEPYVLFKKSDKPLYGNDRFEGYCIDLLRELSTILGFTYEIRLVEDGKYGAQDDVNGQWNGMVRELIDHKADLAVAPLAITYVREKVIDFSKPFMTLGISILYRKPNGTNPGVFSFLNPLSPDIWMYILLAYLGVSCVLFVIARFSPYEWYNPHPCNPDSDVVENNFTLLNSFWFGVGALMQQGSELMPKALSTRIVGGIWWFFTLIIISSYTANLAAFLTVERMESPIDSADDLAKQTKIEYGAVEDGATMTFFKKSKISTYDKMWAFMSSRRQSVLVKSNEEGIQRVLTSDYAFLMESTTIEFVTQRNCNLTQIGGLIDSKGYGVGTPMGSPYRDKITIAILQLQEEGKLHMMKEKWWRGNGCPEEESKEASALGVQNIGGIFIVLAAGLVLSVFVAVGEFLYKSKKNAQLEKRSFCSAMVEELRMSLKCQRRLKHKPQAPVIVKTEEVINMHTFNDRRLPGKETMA
Sequence of Glutamate receptor 2 (P19491 whole entry, the tested form may be a part): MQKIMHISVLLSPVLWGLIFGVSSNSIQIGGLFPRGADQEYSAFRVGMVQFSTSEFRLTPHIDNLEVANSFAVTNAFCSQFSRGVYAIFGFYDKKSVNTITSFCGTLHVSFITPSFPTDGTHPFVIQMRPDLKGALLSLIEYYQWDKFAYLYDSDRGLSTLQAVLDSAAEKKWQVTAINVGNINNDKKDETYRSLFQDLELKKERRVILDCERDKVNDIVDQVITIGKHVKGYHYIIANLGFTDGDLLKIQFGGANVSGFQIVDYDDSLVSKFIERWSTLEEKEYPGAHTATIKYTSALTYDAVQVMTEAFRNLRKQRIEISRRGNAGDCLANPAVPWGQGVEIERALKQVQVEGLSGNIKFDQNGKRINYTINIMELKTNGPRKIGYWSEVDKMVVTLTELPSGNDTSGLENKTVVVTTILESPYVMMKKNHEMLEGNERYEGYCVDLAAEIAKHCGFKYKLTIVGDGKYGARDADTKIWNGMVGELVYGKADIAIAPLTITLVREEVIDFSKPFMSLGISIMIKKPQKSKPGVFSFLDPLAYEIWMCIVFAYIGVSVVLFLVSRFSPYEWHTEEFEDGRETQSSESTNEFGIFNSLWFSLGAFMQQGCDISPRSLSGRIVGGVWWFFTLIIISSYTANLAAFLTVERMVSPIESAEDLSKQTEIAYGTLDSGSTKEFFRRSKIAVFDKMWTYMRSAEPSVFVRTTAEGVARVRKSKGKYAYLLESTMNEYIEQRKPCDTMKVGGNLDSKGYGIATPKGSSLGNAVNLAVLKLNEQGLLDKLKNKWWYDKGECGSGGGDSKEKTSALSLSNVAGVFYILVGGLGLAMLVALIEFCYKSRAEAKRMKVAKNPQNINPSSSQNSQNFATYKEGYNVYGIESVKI

Usually pKi stands for −log10 of the Ki, conventionally taken in molar units. Consider `O=C(O)c1cccc(S[C@H]2CN[C@H](C(=O)O)C2)c1`, for which the Ki was 78 µM in [1]; more than 100 µM in experiment [2]; more than 100 µM in [3]; more than 100 µM in experiment [4]; more than 100 µM in experiment [5] (read-out: Ki); more than 100 µM in experiment [6] (read-out: Ki). This compound also showed a pKi in [1] of 4.11.
Take `Cc1cccc(C(=O)O)c1O[C@H]1CN[C@H](C(=O)O)C1`: the Ki in [1] is more than 100 µM; in experiment [2] it was more than 100 µM; in experiment [3], more than 1000 µM; in [4] it was more than 100 µM; in [7] it was more than 100 µM; in [5] (read-out: Ki), 5.4 µM. For the same compound, the Ki in experiment [6] (read-out: Ki) was more than 100 µM.
In the case of `O=C(O)c1ccc(O[C@@H]2CN[C@H](C(=O)O)C2)cc1`, the Ki in experiment [1], in experiment [2], in [3], in [4], in [5] (read-out: Ki) and in experiment [6] (read-out: Ki) was more than 100 µM in each case.
For `O=C(O)c1c(O[C@H]2CN[C@H](C(=O)O)C2)ccc2ccccc12`, the Ki was more than 100 µM in experiment [1]; more than 100 µM in experiment [2]; more than 100 µM in experiment [3]; more than 100 µM in experiment [4]; more than 100 µM in [7]; 4.5 µM in experiment [5] (read-out: Ki). Also, the Ki in [6] (read-out: Ki) is 137 µM; in experiment [6] (read-out: pKi (converted)), 132 µM.
`Cl.O=C(O)c1cccc(C[C@H]2CN[C@H](C(=O)O)C2)c1`: the Ki in experiment [1] is 69 µM; in experiment [2], more than 100 µM; in [3] it was more than 100 µM; in experiment [4] it was more than 100 µM; in [5] (read-out: Ki), more than 100 µM; in [6] (read-out: Ki), more than 100 µM. The same compound had a pKi in experiment [1] of 4.18.
Take `O=C(O)Cc1cccc(O[C@H]2CN[C@H](C(=O)O)C2)c1`: the Ki in [1], in [2], in experiment [3], in [4], in [7] and in [5] (read-out: Ki) was more than 100 µM each time. In addition, in experiment [6] (read-out: Ki), the Ki is more than 100 µM.
Usually IC50 stands for the concentration at which inhibition is half-maximal. For `O=C(O)c1cccc(O[C@H]2CN[C@H](C(=O)O)C2)c1`, the Ki in experiment [1] is more than 100 µM; in experiment [2], more than 100 µM; in experiment [3], more than 100 µM; in experiment [4], more than 100 µM; in [5] (read-out: Ki), 36 µM; in experiment [5] (read-out: pKi (converted)), 33.1 µM. Moreover, in experiment [6] (read-out: Ki), the Ki is more than 1000 µM. Besides, the IC50 in experiment [8], in experiment [9] and in experiment [10] was more than 1000 µM each time.
Take `O=C(O)c1ccccc1S[C@H]1CN[C@H](C(=O)O)C1`: the Ki in experiment [1] was 19 µM; in experiment [2] it was more than 100 µM; in experiment [3], more than 100 µM; in experiment [4] it was more than 100 µM; in experiment [5] (read-out: Ki), 8.4 µM; in experiment [6] (read-out: Ki) it was 22 µM. In addition, in experiment [1], the pKi is reported as 4.73.
Regarding `O=C(O)c1cccc(O[C@@H]2CN[C@H](C(=O)O)C2)c1`, the Ki in [1], in experiment [2], in [3], in experiment [4], in experiment [5] (read-out: Ki) and in experiment [6] (read-out: Ki) was more than 100 µM each time.
Turning to `O=C(O)c1cccc(S[C@@H]2CN[C@H](C(=O)O)C2)c1`, the Ki in experiment [1], in experiment [2], in [3], in experiment [4], in experiment [5] (read-out: Ki) and in experiment [6] (read-out: Ki) was more than 100 µM in each case.
Turning to `O=C(O)c1ccc(O[C@H]2CN[C@H](C(=O)O)C2)c(C(=O)O)c1`, the Ki is more than 100 µM in experiment [1]; more than 100 µM in experiment [2]; more than 1000 µM in experiment [3]; more than 100 µM in experiment [4]; more than 100 µM in experiment [7]; 100 µM in [5] (read-out: Ki). Moreover, the Ki in [6] (read-out: Ki) was more than 100 µM.
For the compound `O=C(O)c1ccccc1O[C@H]1CN[C@H](C(=O)O)C1`, the Ki in experiment [1] was more than 100 µM; in experiment [2], more than 100 µM; in [3], more than 100 µM; in [11], 2.27 µM; in [4], more than 100 µM; in experiment [5] (read-out: Ki) it was 4 µM. Besides, in [6] (read-out: Ki), the Ki is more than 100 µM. The 50% inhibitory concentration (IC50) was more than 1000 µM in experiment [8]; more than 1000 µM in experiment [9]; more than 1000 µM in experiment [10]; 5.7 µM in experiment [12]; more than 100 µM in experiment [13].
Consider `O=C(O)c1cc2ccccc2cc1O[C@H]1CN[C@H](C(=O)O)C1`, for which the Ki in experiment [1] was more than 100 µM; in [2], more than 100 µM; in [3] it was more than 1000 µM; in experiment [4] it was more than 100 µM; in experiment [7], more than 100 µM; in experiment [5] (read-out: Ki), 3.5 µM. The Ki in experiment [6] (read-out: Ki) was more than 100 µM.
With `CC(=O)c1ccc(O[C@H]2CN[C@H](C(=O)O)C2)c(C(=O)O)c1`, the Ki in experiment [1] was more than 100 µM; in experiment [2] it was more than 100 µM; in experiment [3] it was more than 100 µM; in experiment [4], more than 100 µM; in [7], more than 100 µM; in [5] (read-out: Ki), 4.7 µM. Further, the Ki in [6] (read-out: Ki) was determined as 30 µM.
Regarding `O=C(O)c1ccccc1S[C@@H]1CN[C@H](C(=O)O)C1`, the Ki in [1], in experiment [2], in experiment [3], in experiment [4], in [5] (read-out: Ki) and in [6] (read-out: Ki) was more than 100 µM in each case.
Consider `O=C(O)c1ccc2ccccc2c1O[C@H]1CN[C@H](C(=O)O)C1`, for which the Ki in experiment [1], in [2], in [3], in [4], in [7] and in experiment [5] (read-out: Ki) was more than 100 µM throughout. Besides, the Ki in experiment [6] (read-out: Ki) was more than 100 µM.
`O=C(O)Cc1ccccc1O[C@H]1CN[C@H](C(=O)O)C1`: the Ki in [1] is more than 100 µM; in experiment [2], more than 100 µM; in experiment [3], more than 1000 µM; in [4], more than 100 µM; in [7] it was more than 100 µM; in experiment [5] (read-out: Ki), 24 µM. In addition, the Ki in [6] (read-out: Ki) was more than 100 µM.
With `Cl.O=C(O)c1ccc(O[C@H]2CN[C@H](C(=O)O)C2)cc1`, the Ki in experiment [1] is 81 µM; in experiment [2] it was more than 100 µM; in experiment [3] it was more than 100 µM; in [4], more than 100 µM; in [5] (read-out: Ki), more than 100 µM; in [6] (read-out: Ki), more than 100 µM. The pKi in experiment [1] is given as 4.11. The IC50 in [8], in experiment [9] and in experiment [10] was more than 1000 µM throughout.
With `O=C(O)c1ccccc1O[C@@H]1CN[C@H](C(=O)O)C1`, the Ki in [1], in experiment [2], in [3], in [4], in experiment [5] (read-out: Ki) and in experiment [6] (read-out: Ki) was more than 100 µM in each case. Besides, the IC50 in experiment [8], in experiment [9] and in experiment [10] was more than 1000 µM throughout.
`Cc1ccc(O[C@H]2CN[C@H](C(=O)O)C2)c(C(=O)O)c1`: the Ki is more than 100 µM in [1]; more than 100 µM in [2]; more than 100 µM in experiment [3]; more than 100 µM in experiment [4]; more than 100 µM in experiment [7]; 24 µM in experiment [5] (read-out: Ki). For the same compound, the Ki in [6] (read-out: Ki) was more than 100 µM.

The record behind these values is ChEMBL document CHEMBL4000194, “Design and Synthesis of a Series of l-trans-4-Substituted Prolines as Selective Antagonists for the Ionotropic Glutamate Receptors Including Functional and X-ray Crystallographic Studies of New Subtype Selective Kainic Acid Receptor Subtype 1 (GluK1) Antagonist …” (J Med Chem, 2017).
